Screening results deposited in PubChem BioAssay by Sanford-Burnham Center for Chemical Genomics.
SENP1 inh – human SENP1 catalytic domain inhibitors, primary screen, biochemical, FRET, uHTS; Sentrin-specific protease 1 (Homo sapiens), Q9P0U3; recombinant SENP1 catalytic domain, CyPet-SUMO1-YPet FRET cleavage; inhibition, % at 10 µM; 360,000 tested, 0.21% active; AID 624204, 2012;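 active means inhibition at least 30% at 10 µM, raw YFP signal under a set limit, fluorescence ratio 0.5 to 1.5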;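 further: 0% = enzyme with DMSO and 100% = no enzyme wells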
Target sequence (Q9P0U3 419-644 limits assumed): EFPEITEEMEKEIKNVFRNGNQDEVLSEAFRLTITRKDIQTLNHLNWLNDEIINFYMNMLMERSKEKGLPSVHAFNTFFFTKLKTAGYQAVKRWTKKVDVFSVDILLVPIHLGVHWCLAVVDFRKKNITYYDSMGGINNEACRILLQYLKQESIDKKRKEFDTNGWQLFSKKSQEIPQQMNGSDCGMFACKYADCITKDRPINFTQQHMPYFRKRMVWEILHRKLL
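Compound: 10 µM single point, 0.5% DMSO; Test system: hSENP1 catalytic domain, recombinant; Timing: 50 min reaction at room temperature; Technique: FRET, CFP and YFP emission; Control set: no-enzyme wells low, DMSO-plus-enzyme wells high control.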
SENP8 block-1 – human SENP8 protease inhibitors, primary screen, biochemical, fluorescence, Nedd8 protein substrate, uHTS; recombinant SENP8; AID 602440, 2012; 360,000 tested, 0.64% active; inhibition, % at 20 µM; Sentrin-specific protease 8 (Homo sapiens), Q96LD8; in the data active means inhibition mostly above about 40%, no sharp cut-off; inactive means mostly below about 27%
Target sequence (Q96LD8 whole entry, looked up): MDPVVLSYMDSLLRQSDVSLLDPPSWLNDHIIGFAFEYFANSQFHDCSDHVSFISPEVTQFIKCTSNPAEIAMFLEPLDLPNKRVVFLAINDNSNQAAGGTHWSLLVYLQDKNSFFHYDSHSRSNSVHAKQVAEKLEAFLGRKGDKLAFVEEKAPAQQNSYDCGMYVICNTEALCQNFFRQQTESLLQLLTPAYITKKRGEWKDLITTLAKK
SENP7 block – SENP7 protease inhibitors, primary screen, biochemical, luminescence, uHTS. inhibition, % at 5 µM. recombinant SENP7, Z-RLRGG-aminoluciferin luminescence, 40 min. Sentrin-specific protease 7 (Homo sapiens), Q9BQF6. 330,000 tested, 1.5% active. AID 434973, 2010;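 active means inhibition above about 50% at the single test dose, limit read from the data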;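 further: plate controls were DMSO with enzyme for no effect and no enzyme buffer wells for full effect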
SENP8 block-2 – SENP8 protease inhibitors, primary screen, biochemical, luminescence; Sentrin-specific protease 8 (Homo sapiens), Q96LD8; purified SENP8, Z-RLRGG-aminoluciferin cleavage; inhibition, % at 10 µM; 330,000 tested, 1.2% active; in the data active means inhibition above about 50%
SENP6 block – SENP6 protease inhibitors, primary screen, biochemical, luminescence, uHTS. Sentrin-specific protease 6 (Homo sapiens), Q9GZR1. Recombinant SENP6 catalytic domain, aminoluciferin luminescence. inhibition, % at 10 µM. 330,000 tested, 1.8% active;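 active means inhibition above about 50% at the single tested dose, limit read from the data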;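 further: plate controls were DMSO wells with enzyme for no effect and DMSO wells lacking enzyme for full effect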
SENP8 conf – SENP8 protease inhibitors, retest, confirmation, biochemical, luminescence, single concentration | Recombinant SENP8, Z-RLRGG-aminoluciferin luminescence, 60 min | inhibition, % at 12.5 µM | 6,200 tested, 40% active | shares compounds with SENP7 block;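 active means mean inhibition across replicates above about 50%, limit read from the data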
SENP6 conf – SENP6 protease inhibitors, confirmation, biochemical, luminescence, single concentration | shares compounds with SENP7 block | recombinant SENP6, Z-RLRGG-aminoluciferin luminescence | inhibition, % at 12.5 µM | 6,200 tested, 58% active
SENP7 confirm – SENP7 protease inhibitors, retest, confirmation, biochemical, luminescence, single concentration | shares compounds with SENP7 block | recombinant SENP7, Z-RLRGG-aminoluciferin luminescence, 40 min | inhibition, % at 12.5 µM | 6,200 tested, 69% active | AID 488917, 2010
Casp3 SENP sel – caspase-3 protease inhibitors, confirmation, selectivity assay for SENP inhibitor project, biochemical, single concentration; shares compounds with SENP7 block; purified caspase-3, Z-DEVD-aminoluciferin luminescence, 60 min; inhibition, % at 12.5 µM; 6,200 tested, 60% active; AID 488918, 2010;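 active means mean inhibition above about 50%, limit read from the data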;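 further: plate controls were enzyme with DMSO for no effect and wells without caspase-3 for full effect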
Target sequence (P42574 28-227 limits assumed): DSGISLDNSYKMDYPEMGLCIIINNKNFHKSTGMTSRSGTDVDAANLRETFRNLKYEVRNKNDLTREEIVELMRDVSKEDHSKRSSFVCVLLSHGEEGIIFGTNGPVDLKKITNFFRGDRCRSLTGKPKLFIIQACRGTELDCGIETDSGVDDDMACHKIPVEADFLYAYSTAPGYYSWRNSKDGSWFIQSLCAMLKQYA
SENP luc ctr – interferes with luciferase luminescence in SENP counter-screen. 6,200 tested, 39% active. Pre-incubated SENP8/Z-RLRGG-aminoluciferin, luciferase luminescence interference. inhibition, % at 12.5 µM. AID 488919. shares compounds with SENP7 block;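 active means mean inhibition above about 50% when retested at one dose, limit read from the data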;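 further: plate controls were DMSO wells with completed reaction for no effect and substrate without enzyme for full effect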
* marks the source's active call; other numbers are inactive results. Rows were chosen to be rich in hits. Some 2.5% of all compounds tested hit in one or more screens of this group.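 How the source made its calls, unless noted: active means mean inhibition above about 50% in the one-dose retest (limit read from the data); inactive means the rest.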

What do the screens show for `Nc1cc(N)cc(-c2nc3ccccc3[nH]2)c1`?
SENP1 inh: -1; SENP8 block-1: -349; SENP7 block: 13; SENP8 block-2: 7; SENP6 block: 5

What do the screens show for `Cc1csc(NC(=O)c2ccc3ccccc3n2)n1`?
SENP1 inh: -3; SENP8 block-1: 2; SENP7 block: 80*; SENP8 block-2: 75*; SENP6 block: 83*; SENP8 conf: 4; SENP6 conf: 82*; SENP7 confirm: 95*; Casp3 SENP sel: 49; SENP luc ctr: 15

How did O=C(N/N=C/c1ccc2c(c1)OCO2)c1ccccn1 do in these assays?
SENP1 inh: 1; SENP8 block-1: -87; SENP7 block: 92*; SENP8 block-2: 70*; SENP6 block: 80*; SENP8 conf: 4; SENP6 conf: 68*; SENP7 confirm: 90*; Casp3 SENP sel: 85*; SENP luc ctr: 33

How did Cc1ccc(Cn2c(C)c(C(=O)NCc3ccc4c(c3)OCO4)sc2=O)cc1 do in these assays?
SENP1 inh: -8; SENP8 block-1: 10

What do the screens show for `CCN(Cc1nc2ccccc2c(=O)[nH]1)C(=O)COc1ccccc1-c1ccccc1`?
SENP1 inh: -1; SENP8 block-1: -1; SENP7 block: 11; SENP8 block-2: 2; SENP6 block: -2

How did Cc1ccc(-c2nc3ccccc3n2C)o1 do in these assays?
SENP1 inh: -2; SENP8 block-1: -151; SENP7 block: 83*; SENP8 block-2: 79*; SENP6 block: 70*; SENP8 conf: 91*; SENP6 conf: 91*; SENP7 confirm: 98*; Casp3 SENP sel: 95*; SENP luc ctr: 90*

How did CC(C)Cc1nnc(NC(=O)CC(=O)Nc2ccccc2C(=O)O)s1 do in these assays?
SENP1 inh: 0; SENP8 block-1: 13; SENP7 block: 40; SENP8 block-2: 53*; SENP6 block: 70*; SENP8 conf: -1; SENP6 conf: 67*; SENP7 confirm: 88*; Casp3 SENP sel: 89*; SENP luc ctr: 55*

How did Cc1noc(NS(=O)(=O)c2ccc(NC(=O)C(Cl)(Cl)Cl)cc2)c1C do in these assays?
SENP1 inh: 2; SENP8 block-1: 11; SENP7 block: 5; SENP8 block-2: -9; SENP6 block: -7

What do the screens show for `O=C(O)CSc1nnc2n(-c3ccccc3)c(=O)c3ccccc3n12`?
SENP1 inh: 0; SENP8 block-1: 7; SENP7 block: 1; SENP8 block-2: -2; SENP6 block: -13

Results for CCCc1ccc(-c2ccc(F)c(N)c2)nc1 ?
SENP1 inh: 0; SENP8 block-1: -7; SENP7 block: 96*; SENP8 block-2: 94*; SENP6 block: 95*; SENP8 conf: 94*; SENP6 conf: 97*; SENP7 confirm: 103*; Casp3 SENP sel: 97*; SENP luc ctr: 96*

How did COc1ncccc1C(=O)N1CCCC(C(=O)Nc2cccc(-c3ccc(F)cc3)c2)C1 (centres undefined) do in these assays?
SENP1 inh: 0; SENP8 block-1: 9

What do the screens show for `COC(=O)c1ccc2nc(-c3ccc(S(C)(=O)=O)cc3)cn2c1`?
SENP1 inh: -9; SENP8 block-1: -445; SENP7 block: -3; SENP8 block-2: -15; SENP6 block: -32

What do the screens show for `CN(C)c1ncccc1-c1nc2ccccc2s1`?
SENP1 inh: -18; SENP8 block-1: -392; SENP7 block: -2; SENP8 block-2: -10; SENP6 block: -6

How did Oc1ccc(/C=C/c2ccc3cccc(O)c3n2)cc1Br do in these assays?
SENP1 inh: -24; SENP8 block-1: -107; SENP7 block: 88*; SENP8 block-2: 92*; SENP6 block: 97*; SENP8 conf: 98*; SENP6 conf: 98*; SENP7 confirm: 102*; Casp3 SENP sel: 84*; SENP luc ctr: 94*

What do the screens show for `Oc1ccccc1-c1cc(-c2ccccc2Cl)[nH]n1`?
SENP1 inh: 3; SENP8 block-1: 6; SENP7 block: 95*; SENP8 block-2: 95*; SENP6 block: 94*; SENP8 conf: 98*; SENP6 conf: 99*; SENP7 confirm: 102*; Casp3 SENP sel: 85*; SENP luc ctr: 95*

Results for Clc1ccc(CN=C2Nc3ccccc3CS2)cc1 ?
SENP1 inh: 0; SENP8 block-1: 11; SENP7 block: 60*; SENP8 block-2: 44; SENP6 block: 69*; SENP8 conf: 66*; SENP6 conf: 68*; SENP7 confirm: 87*; Casp3 SENP sel: 48; SENP luc ctr: 80*

How did COCCNC(=O)C1(C)CCCN(C(=O)c2cc(F)cc(F)c2)C1 (centres undefined) do in these assays?
SENP1 inh: 0; SENP8 block-1: -2

What do the screens show for `O=C(Nc1nnc(-c2ccco2)s1)C1CC1`?
SENP1 inh: 1; SENP8 block-1: -40; SENP7 block: 5; SENP8 block-2: -1; SENP6 block: 0

How did Cc1cc(/C=C2\SC(=S)N(C)C2=O)c(C)n1-c1ccc(O)cc1 do in these assays?
SENP1 inh: -32; SENP8 block-1: 15; SENP7 block: -9; SENP8 block-2: 58*; SENP6 block: 79*; SENP8 conf: 36; SENP6 conf: 84*; SENP7 confirm: 92*; SENP luc ctr: 23

How did O=C(O)c1ccc(/C=C2\SC(=S)N(Nc3ccccc3)C2=O)cc1 do in these assays?
SENP1 inh: 3; SENP8 block-1: 28; SENP7 block: 78*; SENP8 block-2: 82*; SENP6 block: 95*; SENP8 conf: 92*; SENP6 conf: 92*; SENP7 confirm: 98*; Casp3 SENP sel: 84*; SENP luc ctr: 76*
